# The list is not random: actives were taken first. Their share in the collection is about 1.8%.
# GalR3 antagonist: GalR3 antagonists in HEK293 cells, primary screen, cell-based, fluorescence readout | Galanin receptor type 3 (Homo sapiens), O60755 | HEK293 GalR3-CNG cAMP membrane potential fluorescence; galR3 body fused to GalR1 C-terminus | inhibition, % at 3 µM | 360,000 compounds, 0.44% hits;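 active = inhibition above the screen-wide average plus 3 SD, cut at about 13% in these data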;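 note: forskolin and galanin both at EC90 stimulate the cells; cAMP rise reported by CNG channel membrane potential dye signal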
# Target sequence (O60755 1-299 limits assumed): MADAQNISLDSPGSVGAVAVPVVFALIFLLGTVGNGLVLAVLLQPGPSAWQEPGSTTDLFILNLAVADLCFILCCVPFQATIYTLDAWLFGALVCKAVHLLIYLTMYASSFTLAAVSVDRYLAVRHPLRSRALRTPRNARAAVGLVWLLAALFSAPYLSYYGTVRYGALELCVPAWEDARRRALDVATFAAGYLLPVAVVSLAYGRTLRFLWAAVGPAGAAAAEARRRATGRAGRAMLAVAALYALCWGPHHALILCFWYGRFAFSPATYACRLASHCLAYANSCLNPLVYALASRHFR
# 697 NFkB inh: inhibitors of PMA/ionomycin-induced NF-kB reporter, 697 cells, primary screen, B-cell NF-kB inhibitor project, cell-based, luminescence, uHTS | 697 B-cell NF-kB luciferase reporter, 16 h | inhibition, % at 4 µM | 330,000 compounds, 0.33% hits; in the data active = inhibition above about 35%
# NR2E3 ag-1: inhibitors of NR2E3-RetCOR corepressor binding, primary screen, NR2E3 agonist project, biochemical, TR-FRET, GST-NR2E3, biotin-RetCOR. inhibition of corepressor binding, % at 4.78 µM. AID 2300, 2010. 1536-well. Photoreceptor-specific nuclear receptor (Homo sapiens), Q9Y5X4. 320,000 compounds, 0.12% hits;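 active = percent inhibition above the cutoff of mean plus 3 SD of all tested compounds, set per screening campaign, cut at about 20% in these data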
# Target sequence (Q9Y5X4 whole entry, looked up): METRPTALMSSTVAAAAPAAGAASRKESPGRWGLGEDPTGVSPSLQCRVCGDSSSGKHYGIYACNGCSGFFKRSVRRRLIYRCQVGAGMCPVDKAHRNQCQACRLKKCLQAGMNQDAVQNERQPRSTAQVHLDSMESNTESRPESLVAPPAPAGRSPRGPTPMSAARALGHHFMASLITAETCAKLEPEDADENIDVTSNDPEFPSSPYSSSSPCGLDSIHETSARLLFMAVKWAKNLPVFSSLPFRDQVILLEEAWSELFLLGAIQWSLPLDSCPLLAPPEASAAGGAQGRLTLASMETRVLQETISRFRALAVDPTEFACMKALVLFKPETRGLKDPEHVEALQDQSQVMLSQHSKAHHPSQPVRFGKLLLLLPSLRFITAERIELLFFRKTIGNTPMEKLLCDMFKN
#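 system = GST-tagged NR2E3 plus biotinylated RetCOR corepressor | input = 1.35 nM GST-NR2E3 | also added = 7 nM biotin-RetCOR | schedule = 5 h incubation at 4 °C | measured by = TR-FRET with europium anti-GST and streptavidin-D2, 340 nm excitation | read-out = percent loss of FRET ratio relative to control wells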
# NR2E3 ag-2: NR2E3 agonists in two-hybrid cells, primary screen, cell-based, luminescence, CHO-S, Gal4-NCOR/VP16-NR2E3; AID 602229, 2012; inhibition of corepressor binding, % at 3.98 µM; luciferase; 360,000 compounds, 0.35% hits;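 active = inhibition above the mean of all tested compounds plus 3 SD, cut at about 70% in these data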;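 note: higher means lower luciferase signal from less NR2E3 corepressor binding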
# Jurkat NFkB inh: inhibitors of induced NF-kB luciferase reporter, primary screen, TCR NF-kB activation inhibitor project, cell-based, luminescence, uHTS; Jurkat, PMA/ionomycin-induced NF-kB luciferase reporter; 330,000 compounds, 0.53% hits; inhibition, % at 4 µM; in the data active = inhibition above about 50%
# Gli-Sufu antag: Gli-Sufu pathway antagonists, primary screen, luciferase luminescence, Sufu-KO-LIGHT cells, uHTS; 340,000 compounds, 0.74% hits; Sufu-KO-LIGHT fibroblasts, Gli luciferase reporter luminescence; inhibition, % at 5 µM;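 active = inhibition above about 55%, limit read from the data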
# Gli-Sufu confirm: Gli-SUFU pathway antagonists, confirmation, single concentration, luciferase luminescence, Sufu-KO-LIGHT cells; Gli luciferase reporter; shares compounds with Gli-Sufu antag; AID 602428, 2012; inhibition, % at 5 µM; 2,500 compounds, 40% hits;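 active = mean inhibition at 5 µM reaching about 45%, limit read from the data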
# SufuKO cytotox: cytotoxicity in Sufu-KO-LIGHT cells, confirmation, cytotoxicity control for Gli-SUFU antagonist project, cell-based, ATP luminescence, single concentration | 2,500 compounds, 32% hits | cytotoxicity, % at 5 µM | shares compounds with Gli-Sufu antag;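 active = mean cytotoxicity at 5 µM above about 25%, limit read from the data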;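 note: cells exposed to compound overnight for roughly 16 to 18 hours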
# Wnt3a cs: Wnt3a reporter signal inhibition, confirmation, counter-screen for Gli-SUFU antagonist project, Wnt-LIGHT cells, luminescence, single concentration; Wnt3a-driven luciferase reporter; 2,500 compounds, 20% hits; AID 651995, 2013; inhibition, % at 6.25 µM; shares compounds with Gli-Sufu antag;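 active = mean inhibition above about 25%, limit read from the data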
# NR2E3 ag confirm: NR2E3 agonist confirmation in cells, cell-based, luminescence, CHO-S two-hybrid. shares compounds with NR2E3 ag-2. CHO-S mammalian two-hybrid NR2E3-NCOR, luciferase luminescence. inhibition, % at 3.98 µM. 2,300 compounds, 51% hits. AID 624378, 2012;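 active = average inhibition above a cutoff equal to the mean inhibition of all tested compounds plus one SD, cut at about 70% in these data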
# GAL4-VP16 luc: GAL4-VP16 reporter modulators, confirmation, counter-screen for NR2E3 agonist project, cell-based, luminescence, CHO-S, high throughput. shares compounds with NR2E3 ag-2. CHO-S GAL4-VP16 luciferase reporter. inhibition, % at 3.98 µM. 2,300 compounds, 29% hits;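 active = mean inhibition above a cutoff equal to the average over all tested compounds plus one standard deviation, cut at about 70% in these data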;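 note: luciferase from a UAS reporter driven by GAL4-VP16 transactivation; higher means less reporter light so more repression of VP16 activity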
# Hits are given with their value; n = inactive; x = no result shown.
SMILES,GalR3 antagonist,697 NFkB inh,NR2E3 ag-1,NR2E3 ag-2,Jurkat NFkB inh,Gli-Sufu antag,NR2E3 ag confirm,GAL4-VP16 luc,others
Cc1ccc(C)c(NC(=S)NCCc2cnc[nH]2)c1,n,n,n,n,n,n,x,x,
N#Cc1ccc(NC(=S)N2Cc3cc(Br)ccc3-n3nncc3C2)cc1,n,x,x,x,x,x,x,x,
CC1=C(O)C(=O)C=C2C1=CC=C1C2(C)CCC2(C)C3CC(C)(C(=O)O)CCC3(C)CCC12C (configuration not stated),n,x,x,99.2,x,n,95.2,76.6,
CCCC(=O)c1cc(CP(=O)(OCC)OCC)oc1C,n,n,n,n,n,n,x,x,
CCOC(=O)[C@]12Cc3cc(Cl)ccc3[C@H]1N(CC(=O)OC)C(=O)c1ccccc12,x,x,x,n,x,x,n,n,
C=CCN1C[C@H](C)N(C(c2ccc(C(=O)N(CC)CC)cc2)c2cccc(OC)c2)CC1C (some centres not stated),n,x,x,x,x,x,x,x,
COC1C(OC(=O)c2ccc(C)[nH]2)C(O)C(Oc2ccc3c(O)c(NC(=O)c4ccc(O)c(CC=C(C)C)c4)c(=O)oc3c2Cl)OC1(C)C (configuration not stated),n,n,n,80.9,n,n,n,n,
O=[N+]([O-])c1ccc(C[n+]2c(-c3ccccc3)cc(-c3ccccc3)cc2-c2ccccc2)cc1,n,n,n,n,n,n,x,x,
O=c1[nH]sc2cc(F)ccc12,n,x,x,n,x,n,n,n,
CCOC(=O)C1=C(C(=O)OCC)C2(c3ccccc3)c3ccccc3C1(C)N2C (configuration not stated),n,x,x,x,x,x,x,x,
C[C@H]1CCC/C=C/[C@@H]2C[C@H](O)C[C@H]2[C@@H](O)/C=C/C(=O)O1,n,x,x,85.8,x,85.5,98.4,n,
O=C1NC2C(=CC(O)C(O)C2O)c2cc3c(cc21)OCO3 (configuration not stated),n,x,x,100.2,x,71.2,100.5,97.2,Gli-Sufu confirm=69.9;SufuKO cytotox=n;Wnt3a cs=101.6
COc1cccc(NP(=O)(Oc2ccccc2Cl)Oc2ccccc2Cl)c1,n,n,n,n,n,n,x,x,
CCOc1ccccc1N=C1SCCCN1C,n,n,n,n,n,n,x,x,
Cc1ccc(-c2cc(-c3ccc(C)cc3)[n+](-c3ccc(C(=O)[O-])cc3)c(-c3ccc(C)cc3)c2)cc1,n,n,n,n,n,n,x,x,
Oc1cc(Cl)c(Cl)c(Cl)c1Cl,n,x,x,73.9,x,n,n,74.9,
N#CCCn1cc(C(=O)Nc2ccc(F)cc2)c(-c2ccccc2)n1,n,n,x,n,n,n,x,x,Gli-Sufu confirm=n;SufuKO cytotox=n;Wnt3a cs=n
COc1nc2ccccc2nc1N1CC1,n,x,x,n,x,x,x,x,
O=C(NCCN1CCC2(CC1)C(=O)NCN2c1ccccc1)c1cccc2c1-c1ccccc1C2=O,n,x,x,x,x,x,x,x,
COC(=O)C1=C(c2ccc(OC)c(OC)c2)C[C@@H]2CC[C@H]1N2C(=O)NCCOc1ccc(OC)cc1,n,n,n,n,n,n,x,x,
CCOC(=O)[C@]12Cc3cc(OC)ccc3[C@H]1N(C1CCCCC1)C(=O)c1ccccc12,n,x,x,n,x,x,x,x,
CC1C(OC(=O)CCC(=O)NC(C)(C)CO)O[C@H]2OC3(C)CC[C@H]4[C@H](C)CCC1C24OO3 (some centres not stated),n,n,n,97.2,n,85.0,94.9,74.8,Gli-Sufu confirm=86.0;SufuKO cytotox=n;Wnt3a cs=n
CCN(CC)C(=O)c1ccc(NC(=O)c2cccc(S(=O)(=O)N3CCN(Cc4ccccc4)CC3)c2)cc1,n,n,n,n,n,n,n,n,
Cn1nc(-c2ccc(OCC(=O)N3CCN(Cc4ccccc4)CC3)cc2)c2ccccc2c1=O,n,n,n,71.1,n,n,n,n,
O=C1Nc2ccccc2/C1=C/c1cnc[nH]1,n,n,n,n,n,n,n,n,
SMILES,GalR3 antagonist,697 NFkB inh,NR2E3 ag-1,NR2E3 ag-2,Jurkat NFkB inh,Gli-Sufu antag,NR2E3 ag confirm,GAL4-VP16 luc,others
CCOC(=O)[C@]12Cc3cc(Cl)ccc3[C@H]1N(C1CCCCC1)C(=O)c1ccccc12,x,x,x,n,x,x,96.5,n,
c1ccc2c3c([nH]c2c1)C1(CCNCC1)NCC3,n,n,n,n,n,n,x,x,
CN1C2CCC1/C(=C/c1ccccn1)C(=O)/C2=C\c1ccccn1,n,x,n,88.2,x,n,99.5,n,
O=C1NC2C(O)C(O)C(O)C(O)C2c2cc3c(c(O)c21)OCO3 (configuration not stated),n,x,x,98.8,x,71.9,98.5,98.7,
CC(=O)OCC12CC(OC(=O)CC(C)C)C(C)=CC1OC1C(O)C(OC(C)=O)C2(C)C12CO2 (configuration not stated),n,x,x,100.6,x,89.5,99.8,99.4,
S=C(NC1CCCCC1)N1CCC(c2cnc[nH]2)CC1,x,n,n,n,n,n,x,x,
O=c1[nH]c(O)c(N=Nc2ccc3c(c2)OCCO3)c(=O)[nH]1,n,n,n,n,n,n,n,n,
CC(C)CC(NC(=O)CCCNC(=O)CCC(=O)OC1O[C@H]2OC3(C)CC[C@H]4[C@H](C)CCC(C1C)C24OO3)C(=O)O (some centres not stated),n,n,n,93.9,n,84.7,91.1,74.0,Gli-Sufu confirm=78.5;SufuKO cytotox=n;Wnt3a cs=n
O=C1NC2C(=CC(O)C(O)C2O)c2cc3c(c(O)c21)OCO3 (configuration not stated),n,x,x,101.5,x,84.0,100.4,99.3,Gli-Sufu confirm=92.3;SufuKO cytotox=78.4;Wnt3a cs=104.2
CC1=C2CCC3C(CCC4=CC(=O)CCC43C)C2CC1 (configuration not stated),n,x,x,n,x,n,x,x,

# High-throughput results from PubChem.
